Assay results published in ChEMBL document CHEMBL1131450, “Synthesis and antitumor evaluation of 2,5-disubstituted-indazolo[4, 3-gh]isoquinolin-6(2H)-ones (9-aza-anthrapyrazoles)” (J Med Chem, 1998).
≈ marks a conversion by molar mass, not a printed value.

Key:
MX1 [1] = test: In vivo antitumor activity was measured on MX-1 human mammary carcinoma cells. TWI%=tumor weight inhibition. Optimal dose 27 mg/kg/day.; type: functional
LoVo/Dx (Homo sapiens) = test: cells
LoVo [2] = test: Resistance index measured as the ratio of IC50 of LoVo/Dx cell line to that of LoVo cell line.; type: functional, Homo sapiens
P388 [3] = test: In vivo antitumor activity was measured on systemic P388 murine leukemia cells. Optimal dose 24 mg/kg/day.; type: functional, Mus musculus
How it was run: (§1)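 CD2F1 male mice given 10⁶ P388 leukemia cells iv (day 0); drug given iv on days 1, 4 and 7. Survival expressed as T/C% = median survival time of treated / median survival of controls × 100, reported at optimal dose (mg/kg/day) or maximum tested dose.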

LoVo [4] = test: In vitro cytotoxicity on human colon adenocarcinoma (LoVo ) tumor cell line.; type: functional, cell-based
MX1 [5] = test: In vivo antitumor activity was measured on MX-1 human mammary carcinoma cells. TWI%=tumor weight inhibition. Optimal dose 10 mg/kg/day.; type: functional
P388 [6] = test: In vivo antitumor activity was measured on systemic P388 murine leukemia cells. Optimal dose 7.5 mg/kg/day.; type: functional, Mus musculus; how it was run: as §1
P388 [7] = test: In vivo antitumor activity was measured on systemic P388 murine leukemia cells. Maximum tested dose 40 mg/kg/day.; type: functional, Mus musculus; how it was run: as §1
MX1 [8] = test: In vivo antitumor activity was measured on MX-1 human mammary carcinoma cells. TWI%=tumor weight inhibition. Optimal dose 90 mg/kg/day.; type: functional
MX1 [9] = test: In vivo antitumor activity was measured on MX-1 human mammary carcinoma cells. TWI%=tumor weight inhibition. Optimal dose 150 mg/kg/day.; type: functional
P388 [10] = test: In vivo antitumor activity was measured on systemic P388 murine leukemia cells. Maximum tested dose 12 mg/kg/day.; type: functional, Mus musculus; how it was run: as §1
MX1 [11] = test: In vivo antitumor activity was measured on MX-1 human mammary carcinoma cells. TWI%=tumor weight inhibition. Optimal dose 40 mg/kg/day.; type: functional
MX1 [12] = test: In vivo antitumor activity was measured on MX-1 human mammary carcinoma cells. TWI%=tumor weight inhibition. Optimal dose 12 mg/kg/day.; type: functional
P388 [13] = type: functional, Mus musculus
MX1 [14] = test: In vivo antitumor activity was measured on MX-1 human mammary carcinoma cells. TWI%=tumor weight inhibition. Optimal dose 20 mg/kg/day.; type: functional
P388 [15] = test: In vivo antitumor activity was measured on systemic P388 murine leukemia cells. Optimal dose 4 mg/kg/day.; type: functional, Mus musculus; how it was run: as §1
MX1 [16] = test: In vivo antitumor activity was measured on MX-1 human mammary carcinoma cells. TWI%=tumor weight inhibition. Optimal dose 2 mg/kg/day.; type: functional
MX1 [17] = test: In vivo antitumor activity was measured on MX-1 human mammary carcinoma cells. TWI%=tumor weight inhibition. Optimal dose 9 mg/kg/day.; type: functional
P388 [18] = test: In vivo antitumor activity was measured on systemic P388 murine leukemia cells. Optimal dose 6 mg/kg/day.; type: functional, Mus musculus; how it was run: as §1
P388 [19] = test: In vivo antitumor activity was measured on systemic P388 murine leukemia cells. Maximum tested dose 60 (mg/kg/day); type: functional, Mus musculus; how it was run: as §1
P388 [20] = test: In vivo antitumor activity was measured on systemic P388 murine leukemia cells. Optimal dose 3 mg/kg/day.; type: functional, Mus musculus; how it was run: as §1
MX1 [21] = test: In vivo antitumor activity was measured on MX-1 human mammary carcinoma cells. TWI%=tumor weight inhibition. Optimal dose 6 mg/kg/day.; type: functional
P388 [22] = test: In vivo antitumor activity was measured on systemic P388 murine leukemia cells. Optimal dose at 7.5 mg/kg/day; type: functional, Mus musculus; how it was run: as §1
MX1 [23] = test: Antitumor activity was measured on MX-1 human mammary carcinoma cells. TWI%=tumor weight inhibition. Optimal dose at 7.5 mg/kg/day; type: functional
P388 [24] = test: In vivo antitumor activity was measured on systemic P388 murine leukemia cells. Optimal dose at 3 mg/kg/day; type: functional, Mus musculus; how it was run: as §1
MX1 [25] = test: In vivo antitumor activity was measured on MX-1 human mammary carcinoma cells. TWI%=tumor weight inhibition. Optimal dose at 3 mg/kg/day; type: functional
MX1 [26] = test: In vivo antitumor activity was measured on MX-1 human mammary carcinoma cells. TWI%=tumor weight inhibition. Optimal dose 17.5 mg/kg/day.; type: functional
P388 [27] = test: In vivo antitumor activity was measured on systemic P388 murine leukemia cells. Optimal dose 75 mg/kg/day.; type: functional, Mus musculus; conditions: in the assay text read “7.5 mg/kg/day” for “75 mg/kg/day”; how it was run: as §1

| IC50 (LoVo/Dx (Homo sapiens)) | SMILES | RI (LoVo [2]) | IC50 (LoVo [4]) | other results |
| --- | --- | --- | --- | --- |
| 3.63 µg/mL (≈ 8.63 µM) | CN(C)CCn1nc2c3c(c(NCCN4CCOCC4)ccc31)C(=O)c1ccncc1-2 | 2.7 | 1.35 µg/mL (≈ 3.21 µM) | TWI (MX1 [1]): 48%; T/C (P388 [3]): 256% |
| 90 µg/mL (≈ 220 µM) | CN(C)CCCn1nc2c3c(c(NCCNCCO)ccc31)C(=O)c1ccncc1-2 | 300 | 0.3 µg/mL (≈ 0.734 µM) | TWI (MX1 [5]): 98%; T/C (P388 [6]): 166% |
| > 100 µg/mL | CN(C)CCn1nc2c3c(c(NCCN(CCO)CCO)ccc31)C(=O)c1ccncc1-2 | >47 | 2.13 µg/mL (≈ 4.86 µM) | T/C (P388 [7]): 175%; TWI (MX1 [8]): 97% |
| > 100 µg/mL | NCCn1nc2c3c(c(NCCN(CCO)CCO)ccc31)C(=O)c1ccncc1-2 | 2.1 | 46.4 µg/mL (≈ 113 µM) | TWI (MX1 [9]): 50%; T/C (P388 [6]): 194% |
| 15.7 µg/mL (≈ 41.5 µM) | CCN(CC)CCNc1ccc2c3c(nn2CCN)-c2cnccc2C(=O)c13 | 30 | 0.52 µg/mL (≈ 1.37 µM) | T/C (P388 [10]): 147%; TWI (MX1 [11]): 51% |
| > 100 µg/mL | CN(C)CCNc1ccc2c3c(nn2CCO)-c2cnccc2C(=O)c13 | >5.4 | 18.5 µg/mL (≈ 52.6 µM) | T/C (P388 [7]): 112%; TWI (MX1 [8]): 16% |
| 1.55 µg/mL (≈ 3.79 µM) | CN(C)CCn1nc2c3c(c(NCCN(C)CCO)ccc31)C(=O)c1ccncc1-2 | 31.6 | 0.049 µg/mL (≈ 0.12 µM) | TWI (MX1 [12]): 75%; T/C (P388 [13]): 280% |
| > 100 µg/mL | NCCNc1ccc2c3c(nn2CCNCCO)-c2cnccc2C(=O)c13 | >46 | 2.17 µg/mL (≈ 5.92 µM) | TWI (MX1 [14]): 74%; T/C (P388 [13]): 175% |
| 1 µg/mL (≈ 2.64 µM) | CN(C)CCNc1ccc2c3c(nn2CCN(C)C)-c2cnccc2C(=O)c13 | 2.8 | 0.35 µg/mL (≈ 0.925 µM) | T/C (P388 [15]): 381%; TWI (MX1 [16]): 56% |
| 41.2 µg/mL (≈ 104 µM) | CN(C)CCn1nc2c3c(c(NCCNCCO)ccc31)C(=O)c1ccncc1-2 | 206 | 0.2 µg/mL (≈ 0.507 µM) | TWI (MX1 [17]): 99%; T/C (P388 [18]): 194% |
| > 100 µg/mL | NCCNc1ccc2c3c(nn2CCO)-c2cnccc2C(=O)c13 | >3.5 | 28.6 µg/mL (≈ 88.4 µM) | T/C (P388 [19]): 106% |
| > 100 µg/mL | NCCn1nc2c3c(c(NCCN4CCOCC4)ccc31)C(=O)c1ccncc1-2 | >57 | 1.76 µg/mL (≈ 4.48 µM) | TWI (MX1 [11]): 32%; T/C (P388 [7]): 129% |
| 10.2 µg/mL (≈ 30.3 µM) | CNCCNc1ccc2c3c(nn2CCN)-c2cnccc2C(=O)c13 | 49 | 0.21 µg/mL (≈ 0.624 µM) | T/C (P388 [20]): 153%; TWI (MX1 [21]): 70% |
| 53 µg/mL (≈ 97.5 µM) | COc1cccc2c1C(=O)c1c(O)c3c(c(O)c1C2=O)C[C@@](O)(C(=O)CO)C[C@@H]3O[C@H]1C[C@H](N)[C@H](O)[C@H](C)O1 [DOXORUBICIN] | 91.3 | 0.58 µg/mL (≈ 1.07 µM) | T/C (P388 [22]): 200%; TWI (MX1 [23]): 64% |
| > 100 µg/mL | CNCCNc1ccc2c3c(nn2CCNCCO)-c2cnccc2C(=O)c13 [NORTOPIXANTRONE] | >185 | 0.54 µg/mL (≈ 1.42 µM) | TWI (MX1 [26]): 96%; T/C (P388 [27]): 167% |

| SMILES | IC50 (LoVo/Dx (Homo sapiens)) | RI (LoVo [2]) | IC50 (LoVo [4]) | other results |
| --- | --- | --- | --- | --- |
| O=C1c2c(O)ccc(O)c2C(=O)c2c(NCCNCCO)ccc(NCCNCCO)c21 [MITOXANTRONE] | 0.67 µg/mL (≈ 1.51 µM) | 28 | 0.024 µg/mL (≈ 0.054 µM) | T/C (P388 [24]): 197%; TWI (MX1 [25]): 57% |
